# Shown are actives, neighbours in structure and some others; about 2.9% of the full set was active somewhere.
# CHO parental Ca: counter-screen: ATP calcium response change in parental CHO cells; parental CHO-K1, ATP-induced calcium, Fluo-8 fluorescence; inhibition, % at 5.6 µM; 0.63% of 330,000 active; AID 463079;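 active = inhibition above that plate's mean sample inhibition plus 3 SD, cut at about 26% in these data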;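 note: 0% = ATP-challenged DMSO wells and 100% = DMSO wells without ATP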
#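 Assay system: untransfected parental CHO cell line. Also added: ATP agonist challenge. Dosing: one dose, 5.6 µM nominal. Measured by: Fluo-8 fluorescence. Read-out: % inhibition. Benchmarks: ATP wells versus no-ATP DMSO wells. Repeats: no replicates.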
# CHO-K1 Ca antag: nonselective inhibitor or artifact in parental CHO-K1 cells; 0.6% of 360,000 active; inhibition, % at 3 µM; AID 602250; ATP-induced calcium, Fluo-8 fluorescence;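 active = inhibition above a per-plate cutoff, the plate's mean sample inhibition plus 3 SD, cut at about 24% in these data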;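 note: 0% = DMSO plus EC80 ATP and 100% = DMSO alone without ATP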
# OX1R antag-1: antagonists of human orexin 1 receptor (OX1R). OX1R-expressing cells, FRET antagonist read-out. inhibition, % at 6.6 µM. 1.8% of 330,000 active. AID 485270; in the data active = inhibition mostly above about 38%, no sharp cut-off; inactive = mostly below about 40%;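 note: 0% = agonist challenge alone and 100% = reference antagonist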
# Target sequence (O43613 whole entry, looked up): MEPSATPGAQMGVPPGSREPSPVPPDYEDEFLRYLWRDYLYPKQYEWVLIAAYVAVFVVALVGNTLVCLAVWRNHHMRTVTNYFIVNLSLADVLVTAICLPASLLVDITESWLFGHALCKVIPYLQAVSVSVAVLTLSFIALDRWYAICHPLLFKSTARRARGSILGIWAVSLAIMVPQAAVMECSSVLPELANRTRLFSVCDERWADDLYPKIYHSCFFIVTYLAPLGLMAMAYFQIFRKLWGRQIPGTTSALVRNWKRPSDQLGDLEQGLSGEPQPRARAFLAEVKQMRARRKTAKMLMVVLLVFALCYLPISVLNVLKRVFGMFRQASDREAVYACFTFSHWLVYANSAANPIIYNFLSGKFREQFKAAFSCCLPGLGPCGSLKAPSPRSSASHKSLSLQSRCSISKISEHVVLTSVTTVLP
# OX1R antag-2: blocks the human orexin 1 receptor | O43613 | 0.43% of 330,000 active | AID 434989 | inhibition, % at 5 µM | CHO/OX1R cells, Fluo-8 calcium fluorescence, orexin A;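 active = inhibition above its plate's threshold, mean inhibition of all tested compounds on the plate plus 3 SD, cut at about 37% in these data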;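 note: 0% = orexin A challenge wells and 100% = SB-334867-A antagonist wells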
# M1 PAM parental: M1 PAM counterscreen hit in parental CHO-K1 cells; ATP EC20, Fluo-8 calcium fluorescence; 0% at ATP EC20, 100% at ATP max; 0.02% of 360,000 active; activation, % at 3 µM;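 active = activation above the run cutoff, the mean activation of all test compounds plus 3 SD, cut at about 40% in these data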;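 note: peak over basal fluorescence ratio in a 140 s read after ATP addition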
# M1 ag parental: M1 agonist counterscreen hit in parental CHO-K1 cells. activation, % at 3 µM. 0.48% of 360,000 active. Fluo-8 calcium fluorescence; scaled to maximal ATP response, vehicle zero; in the data active = activation above about 15%;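 note: untransfected CHO-K1 host cells lacking M1 receptor as counterscreen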
# OX1R Ca confirm: confirmation of human orexin 1 receptor antagonists. shares compounds with OX1R antag-2. CHO/OX1R cells, orexin A calcium Fluo-8 fluorescence. inhibition, % at 5 µM. 38% of 1,100 active. AID 492963; in the data active = inhibition above about 29%;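 note: 0% = agonist challenge alone and 100% = reference antagonist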
# CHO Ca counter: counter-screen for OX1R antagonists: effect in parental CHO cells; shares compounds with OX1R antag-2; parental CHO-K1, ATP-induced calcium, Fluo-8 fluorescence; inhibition, % at 5.6 µM; 9.3% of 1,100 active; AID 492965;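 active = inhibition above a per-plate limit, the mean inhibition of that plate's test compounds plus 3 SD, cut at about 25% in these data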;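 note: 0% = ATP challenge with DMSO and 100% = DMSO without ATP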
# OX1R HTRF conf: confirmation of human orexin 1 receptor antagonists, HTRF format; shares compounds with OX1R antag-1; OX1R-expressing cells, HTRF antagonist assay; inhibition, % at 6.6 µM; 49% of 1,800 active; in the data active = inhibition above about 55%;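 note: CHO cells expressing OX1R stimulated with orexin A at about EC80; 0% = agonist challenge alone and 100% = reference antagonist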
# CHO-K1 HTRF: counter-screen for OX1R antagonists: effect in parental CHO-K1 cells; inhibition, % at 6.6 µM; HTRF counterscreen; AID 493232; 48% of 1,800 active; shares compounds with OX1R antag-1; in the data active = inhibition above about 17%;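 note: 0% = agonist challenge with vehicle and 100% = vehicle alone without agonist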
# Numbers without * were called inactive; · = no result shown.
SMILES,CHO parental Ca,CHO-K1 Ca antag,OX1R antag-1,OX1R antag-2,M1 PAM parental,M1 ag parental,OX1R Ca confirm,CHO Ca counter,OX1R HTRF conf,CHO-K1 HTRF
Cc1ccccc1N(CC(=O)NC1CCCC1)C(=O)c1oc(C(C)(C)C)cc1C,-21,-20,93*,38,15,1,57*,-9,86*,2
CCCN(CC(=O)Nc1ccccc1OC)C(=O)CSc1ccc(Br)cc1C,-24,4,58*,54*,-17,-1,22,-11,73*,4
O=C(O)c1cccc(Sc2cc(Cl)ccc2C(=O)O)c1,-7,-11,-2,0,11,0,·,·,·,·
COc1ccccc1N(CC(=O)NCCC1=CCCCC1)S(=O)(=O)c1ccccc1,-34,-6,85*,63*,13,-1,45*,-20,87*,0
Cc1cccc(NC(=O)[C@@H]2CCCN2S(=O)(=O)c2ccc(Cl)cc2)c1,-22,-19,91*,74*,22,-1,55*,-27,89*,4
Cc1cc(=O)oc2cc(OCC(=O)N(C)C3CCS(=O)(=O)C3)c(Cl)cc12 (stereo not drawn),-4,-4,-1,-3,3,0,·,·,·,·
Fc1cccc(Cl)c1C1SCc2nc3ccccc3n21 (stereo not drawn),·,6,·,·,2,4,·,·,·,·
COC(=O)Cn1c(=O)c2c(nc3n2CC(C)CN3Cc2ccccc2)n(C)c1=O (stereo not drawn),-5,-4,16,31,21,10,-6,-6,·,·
CC(=O)Nc1ccc(OCC(O)Cn2nc(C)c(C)c2C)cc1 (stereo not drawn),-9,-6,1,-2,-16,1,·,·,·,·
COc1ccc(NC(=O)c2ccc(NC(=O)COC(=O)c3cnc(C)cn3)cc2)cc1,2,-12,11,31,-8,0,4,12,·,·
CCn1c(SCC(=O)Nc2ccc3c(c2)c2ccccc2n3CC)nnc1-c1cnccn1,-17,-27,89*,91*,13,1,68*,-15,92*,9
CCOC(=O)C1=C(COC(=O)c2ccc3ccccc3c2O)NC(=O)NC1C (stereo not drawn),-18,-1,104*,101*,-5,0,100*,-28,91*,-22
CCN1CCN(C(C)CCc2ccccc2)CC1 (stereo not drawn),-8,-17,18,-8,15,1,·,·,·,·
O=C(NN1C(=O)/C(=C/c2ccc(O)cc2)SC1=S)c1ccccc1O,15,-6,2,31,-6,5,11,14,·,·
CCN(CC(=O)Nc1cccc(S(=O)(=O)N(C)c2ccccc2)c1)Cc1ccccc1,15,1,28*,77*,-21,0,19,-9,54,3
CCOC(=O)CSc1nnc2c3ccccc3n(C)c2n1,-13,-8,16,-14,13,0,·,·,·,·
COc1ccccc1CNS(=O)(=O)c1ccc2c(c1)CC(C)N2C(=O)C1CCC1 (stereo not drawn),15,31*,60*,55*,-10,14,30*,16,68*,-9
CN(Cc1ccccc1)C(=O)Cn1c(=O)oc2cc(S(=O)(=O)NCc3ccccc3)ccc21,7,-1,48*,25,8,11,47*,7,88*,-10
Cc1ccc(NC2CCCN(C(=O)c3cn(C)c4ccccc34)C2)cc1C (stereo not drawn),-14,9,80*,27,-15,0,23,-12,90*,2
O=C(Nc1ccc2nc(-c3cccs3)c(-c3cccs3)nc2c1)N1CCOCC1,-2,-5,73*,21,14,4,25,0,44,14
Cc1cccc(NC(=O)c2cc(-c3cc(C)cc(C)c3O)n[nH]2)c1,7,-1,64*,40,-4,7,17,4,69*,13
O=C(Nc1ccc(S(=O)(=O)N2CCc3ccccc32)cc1)c1ccc2c(c1)OCO2,19,0,20,25,6,7,10,8,·,·
CCCCCC(=O)N1C[C@@H](n2cc(C3CC3)nn2)[C@H](O)C[C@@H]1c1ccccc1,·,3,·,·,-1,3,·,·,·,·
O=C1NC[C@H](c2ccccc2)OC(=O)[C@H](Cc2ccc(F)cc2)C/C=C\C[C@H]1CC(=O)N(CCO)Cc1ccccc1,-23,6,54*,54*,-7,8,30*,3,50,5
Cc1ccc(-c2nc3ccccc3[nH]2)cc1NC(=O)c1sc2cc(Cl)ccc2c1Cl,-14,-4,77*,44*,18,1,47*,-11,66*,11
SMILES,CHO parental Ca,CHO-K1 Ca antag,OX1R antag-1,OX1R antag-2,M1 PAM parental,M1 ag parental,OX1R Ca confirm,CHO Ca counter,OX1R HTRF conf,CHO-K1 HTRF
NS(=O)(=O)c1ccc(CNC(=O)C(Cc2ccccc2)NS(=O)(=O)c2ccccc2F)cc1 (stereo not drawn),-1,-9,-12,26,18,0,-1,-6,·,·
CN(C)CCCNc1nc(-c2ccccc2)nc2ccccc12,-28,-4,23,-16,9,1,·,·,·,·
Cc1cc(C)c(NC(=O)C2CCCN2CCC(C)C)c(C)c1 (stereo not drawn),-3,-6,10,-17,14,1,·,·,·,·
CCSc1nnc(NC(=O)CSc2nc3c(c(=O)n2-c2ccccc2OC)SCC3)s1,-13,-30,36*,38,6,3,28,-4,76*,-1
CCOC(=O)/C(C#N)=C\N(C)C,-5,3,3,-1,11,0,·,·,·,·
Cn1c(N)c(C(=O)N/N=C/c2ccccc2)sc1=S,-8,-11,93*,91*,21,0,73*,6,95*,17*
Cc1cnc(NC(=O)c2ccc(-c3nc4ccccc4s3)o2)s1,-27,3,106*,82*,-4,2,83*,-8,101*,10
CCn1c(SCC(=O)Nc2nc3ccccc3s2)nc2c(c1=O)SC(C)C2 (stereo not drawn),14,·,39,20,·,·,·,·,·,·
COc1cc(C(CC(=O)Nc2cccc(C)n2)N2Cc3ccccc3C2=O)cc(OC)c1OC (stereo not drawn),-11,-14,9,-38,11,1,·,·,·,·
COc1ccc(/C=C/c2nc(N)nc(-c3ccccc3O)n2)cc1OC,-2,-7,87*,63*,7,0,70*,-7,92*,6
O=C(NNC(=S)Nc1ccc(Br)cc1)c1ccccc1,·,-1,·,·,-13,3,·,·,·,·
CCSC1=N/C(=C\C=C2/Oc3ccccc3N2CC)C(=O)S1,12,-4,42,32,17,7,16,12,·,·

# Assay outcomes: PubChem BioAssay, The Scripps Research Institute Molecular Screening Center
